Results gathered from unrelated publications.
Protocols differ between the studies behind these lines.
Cell line: A549
Effect on: cell growth or viability

| Structure (SMILES) | assay | conditions | IC50 |
| --- | --- | --- | --- |
| COc1ccc(C(=O)O[C@@H]2CN3Cc4c(cc5c(c4OC)OCO5)[C@@]24C=C[C@H](OC)C[C@@H]34)cc1 | WST-1 |  | > 10 µM |
| COCCCOc1ccnc(COc2ccc(NC(=O)Nc3ccc(F)cc3)cc2)c1C | MTT | 72 h | 5.74 µM |
| CCN(CC)CCCn1cccc1/C=N/NC(=O)Nc1cc2c(Nc3ccc(F)c(Cl)c3)ncnc2cc1O[C@H]1CCOC1 | MTT | 72 h | 2.36 µM |
| NNc1nc(Nc2ccccc2)nc(Nc2ccc(Br)cc2)n1 | SRB | 72 h | > 30 µM |
| COc1cc([C@@H]2c3cc4c(cc3[C@@H](O[C@@H]3O[C@@H]5CO[C@@H](C)O[C@H]5[C@H](O)[C@H]3O)[C@H]3COC(=O)[C@H]23)OCO4)cc(OC)c1O | MTT | 72 h | 0.54 µM |
| Cc1ccc(C)n1-c1ccc(-c2nnc(-c3ccccc3Cl)[nH]2)cc1 | MTT | 72 h | 228 µM |
| CCN(CC)C/C=N/NC(=O)Nc1cc2c(Nc3ccc(F)c(Cl)c3)ncnc2cc1O[C@H]1CCOC1 | MTT | 72 h | 4.32 µM |
| COc1cc([C@@H]2c3cc4c(cc3[C@@H](O[C@@H]3O[C@@H]5CO[C@@H](C)O[C@H]5[C@H](O)[C@H]3O)[C@H]3COC(=O)[C@H]23)OCO4)cc(OC)c1O | MTT | 48 h | 11.9 µM |
| COc1ccccc1OCCNC[C@@H](O)COc1cccc2[nH]c3ccccc3c12 | CCK-8 |  | 23.4 µM |
| Cc1cc(C)cc(NC(=O)NNC(=O)c2ccc(Nc3nccc(-c4ccccn4)n3)cc2)c1 | MTT | 24 h | > 40 µM |
| C=C(Cl)C(=O)Nc1cc(Nc2nc(N3CCCC3)c3sccc3n2)c(OC)cc1N(C)CCN(C)C | MTT |  | 4.54 µM |
| CN1C(=O)/C(=N\NC(=O)c2cc3ccccc3[nH]2)c2cc(Cl)ccc21 |  |  | 2.13 µM |
| C=C(Cl)C(=O)Nc1cc(Nc2nc(Nc3cnn(C)c3)c3sccc3n2)c(OC)cc1N1CCN(C)CC1 | MTT |  | 0.655 µM |
| COc1ccc(-c2csc(Nc3ccc4c(O)ncnc4c3)n2)cc1 | MTT |  | 25 µM |
| C=CC1=C(C)c2cc3[nH]c(cc4nc(cc5[nH]c(cc1n2)c(C)c5CCC(=O)O)C(CCC(=O)O)=C4C)c(C)c3C=C |  | 4 h, dark | > 100 µM |
| CC1=C(O)C(=O)C=C2C1=CC=C1[C@@]2(C)CC[C@@]2(C)[C@@H]3C[C@](C)(C(=O)OCCCBr)CC[C@]3(C)CC[C@]12C | MTT | 48 h | 4.95 µM |
| COc1ccccc1/C=C/CNCC(O)COc1ccc2[nH]ccc2c1 (stereo not shown) | CCK-8 | 72 h | 25.4 µM |
| COc1cc(-c2nc(C(=O)Nc3nnc(-c4cc5ccccc5n4C)s3)cc3c2[nH]c2ccccc23)cc(OC)c1OC | MTT | 72 h | 7.85 µM |
| O=C(NC(=S)N1CCCC1)c1ccc2ccccc2c1 |  | 48 h | 4.22 µM |
| C=C(Cl)C(=O)Nc1cc(Nc2nc(N3CCOCC3)c3sccc3n2)c(OC)cc1N(C)CCN(C)C | MTT |  | 0.107 µM |
| COc1cc2ncnc(Nc3ccc(F)c(Cl)c3)c2cc1NC(=O)N/N=C/CN(C)C | MTT | 72 h | 5.52 µM |
| COCCCOc1ccnc(COc2ccc(NC(=O)Nc3ccc(OC)cc3)cc2)c1C | MTT | 72 h | 11.4 µM |
